How the values were obtained:
Candida albicans = experiment: Antifungal activity against Candida albicans ATCC 90028 by modified CLSI/NCCLS method; format: functional, organism-based
KB = experiment: Cytotoxicity against human KB cells after 48 hrs by neutral red assay; format: functional, cell-based; conditions: kb
In short: (§1)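 Cells seeded at 25,000 per well and incubated 24 h, then exposed to samples for 48 h. Viable cells were counted by neutral red, with DMSO as vehicle control. IC50 or TC50 values were derived from logarithmic plots of growth inhibition versus concentration.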

Plasmodium falciparum [1] = experiment: Antiplasmodial activity against Plasmodium falciparum W2 infected in RBCs by parasitic LDH release assay; format: functional, organism-based
In short: (§2)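 Infected erythrocytes at 2% parasitemia and 2% hematocrit, in RPMI 1640 with 10% human serum and amikacin 60 μg/mL, were exposed to serial dilutions under N2/O2/CO2 (90:5:5) at 37°C for 72 h. LDH was read with Malstat reagent (30 min), then NBT/PES in the dark (60 min), stopped with 5% acetic acid, at 650 nm. IC50 came from percent growth dose-response curves.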

Staphylococcus aureus = experiment: Antibacterial activity against methicillin-resistant Staphylococcus aureus ATCC 43300 by modified CLSI/NCCLS method; format: functional, organism-based
[2] = Toxicity against pig LLC-PK11 cells after 48 hrs by neutral red assay; format: cell-based, Sus scrofa; conditions: llc-pk11, 48 h; in short: as §1
[3] = Cytotoxicity against human NCI60 cells after 48 hrs by neutral red assay; format: functional; conditions: NCI60, 48 h
[4] = Selectivity index, ratio of TC50 for african green monkey (Cercopithecus aethiops) Vero cells to IC50 for Plasmodium falciparum W2; format: toxicity, cell-based
Pseudomonas aeruginosa = experiment: Antibacterial activity against Pseudomonas aeruginosa ATCC 27853 by modified CLSI/NCCLS method; format: functional, organism-based
Leishmania donovani = experiment: Antileishmanial activity against Leishmania donovani promastigotes after 48 hrs by alamar blue assay; format: functional, organism-based; conditions: Leishmania donovani, 48 h
Vero = experiment: Toxicity against african green monkey Vero cells after 48 hrs by neutral red assay; format: cell-based; conditions: chlorocebus sabaeus, vero, 48 h; in short: as §1
BT-549 = experiment: Cytotoxicity against human BT549 cells after 48 hrs by neutral red assay; format: functional, cell-based; conditions: bt-549; in short: as §1
SK-OV-3 = experiment: Cytotoxicity against human SKOV3 cells after 48 hrs by neutral red assay; format: functional, cell-based; conditions: sk-ov-3; in short: as §1
Aspergillus fumigatus = experiment: Antifungal activity against Aspergillus fumigatus ATCC 90906 by modified CLSI/NCCLS method; format: functional, organism-based
[5] = Selectivity index, ratio of TC50 for african green monkey (Cercopithecus aethiops) Vero cells to IC50 for Plasmodium falciparum D6; format: toxicity, cell-based
Escherichia coli = experiment: Antibacterial activity against Escherichia coli ATCC 35218 by modified CLSI/NCCLS method; format: functional, organism-based; conditions: Escherichia coli, ATCC 35218; read-out: IC50
[6] = Toxicity against african green monkey Vero cells; format: cell-based; conditions: chlorocebus sabaeus; in short: as §1
[7] = test system: Mycobacterium intracellulare; experiment: Antibacterial activity against Mycobacterium intracellular ATCC 23068 by Franzblau method; format: functional, organism-based
Plasmodium falciparum [8] = experiment: Antiplasmodial activity against Plasmodium falciparum D6 infected in RBCs by parasitic LDH release assay; format: functional, organism-based; in short: as §2
SK-MEL = experiment: Cytotoxicity against human SK-MEL cells after 48 hrs by neutral red assay; format: functional, cell-based; conditions: sk-mel; in short: as §1
Cryptococcus neoformans = experiment: Antifungal activity against Cryptococcus neoformans ATCC 90113 by modified CLSI/NCCLS method; format: functional, organism-based

With `C[C@H]1[C@@H](OCc2cc(O)cc(O[C@H]3O[C@@H]4O[C@@]5(C)CC[C@H]6[C@H](C)CC[C@@H]([C@H]3C)[C@@]46OO5)c2)O[C@@H]2O[C@@]3(C)CC[C@H]4[C@H](C)CC[C@@H]1[C@@]24OO3` the IC50 (Candida albicans) was “Not Active”, the IC50 (KB) was “Not Active” and the IC50 (Plasmodium falciparum [1]) was 0.0042 µM. For the same compound, the IC50 (Staphylococcus aureus) was “Not Active”, the TC50 [2] was “Not Active” and the GI50 [3] was 0.0245 µM. The TGI [3] was 2.82 µM, the CC50 ([3]; read-out: LC50 (the source's name)) was 15.1 µM and the selectivity ratio [4] was greater than 1700. For the same compound, the IC50 (Pseudomonas aeruginosa) was “Not Active”, the IC90 (Leishmania donovani) was 32.7 µM and the IC50 (Leishmania donovani; read-out: IC50) was 5.9 µM. The TC50 (Vero) was “Not Active”, the IC50 (BT-549) was “Not Active” and the IC50 (SK-OV-3) was “Not Active”. The IC50 (Aspergillus fumigatus) was “Not Active”, the selectivity ratio [5] was greater than 2380 and the IC50 (Escherichia coli) was 22.3 µM. For the same compound, the CC50 [6] was greater than 7.07 µM, the IC50 [7] was “Not Active” and the IC50 (Plasmodium falciparum [8]) was 0.003 µM. For the same compound, the IC50 (SK-MEL) was “Not Active” and the IC50 (Cryptococcus neoformans) was 1.49 µM.

Source: ChEMBL document CHEMBL1153083, “Antiprotozoal, anticancer and antimicrobial activities of dihydroartemisinin acetal dimers and monomers” (Bioorg Med Chem, 2009)
